In ChEMBL document CHEMBL1933058, “5-(2-amino-pyrimidin-4-yl)-1H-pyrrole and 2-(2-amino-pyrimidin-4-yl)-1,5,6,7-tetrahydro-pyrrolo[3,2-c]pyridin-4-one derivatives as new classes of selective and orally available Polo-like kinase 1 inhibitors” (Bioorg Med Chem Lett, 2012):
One block for each compound: values may come before it. Active and inactive are the calls of the source. The calls are words filed in the database; no cut-off is given here.

Experiments:
[1] = AUC (0 to infinity) in Nu/Nu Balb Harlan mouse at 10 mg/kg, iv; assay type: ADME, organism-based; set-up: time infinity, dose 10 mg/kg, route intravenous; conditions: plasma
In short: (§1)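 Male Balb Nu/Nu mice (Harlan) received a single 10 mg/kg intravenous dose, n = 3 animals per study. Vehicle was either trifluoroacetate salt in dextrose or free base in 50% PEG 400/glucosate, depending on compound. Parameters were reported as mean ± standard deviation.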

[2] = Clearance in Nu/Nu Balb Harlan mouse at 10 mg/kg, iv; assay type: ADME, organism-based; set-up: dose 10 mg/kg, route intravenous; conditions: in vivo; in short: as §1
[3] = Volume of distribution at steady state in Nu/Nu Balb Harlan mouse at 10 mg/kg, iv; assay type: ADME, organism-based; set-up: dose 10 mg/kg, route intravenous; conditions: in vivo, read-out: Vdss
[4] = Half life in Nu/Nu Balb Harlan mouse at 10 mg/kg, iv; assay type: ADME, organism-based; set-up: dose 10 mg/kg, route intravenous; conditions: in vivo; in short: as §1
[5] = Cmax in Nu/Nu Balb Harlan mouse at 10 mg/kg, po; assay type: ADME, organism-based; set-up: dose 10 mg/kg, route oral; conditions: in vivo
[6] = AUC (0 to infinity) in Nu/Nu Balb Harlan mouse at 10 mg/kg, po; assay type: ADME, organism-based; set-up: time infinity, dose 10 mg/kg, route oral; conditions: plasma
[7] = Terminal half life in Nu/Nu Balb Harlan mouse at 10 mg/kg, po; assay type: ADME, organism-based; set-up: dose 10 mg/kg, route oral; conditions: in vivo, read-out: beta t1/2 (converted)
[8] = Oral bioavailability in Nu/Nu Balb Harlan mouse at 10 mg/kg; assay type: ADME, organism-based; conditions: in vivo
A2780 [9] = test: Cell cycle arrest in human A2780 cells assessed as accumulation at G2/M phase at 0.05 to 5 uM after 24 hrs by FACS analysis; assay type: functional, cell-based
In short: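 A2780 cells were exposed for 24 h to 0.05, 0.5 or 5 µM. Cell-cycle distribution was read by flow cytometry (FACS), scoring G2-M accumulation. Nocodazole-treated cells served as positive control.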

A2780 [10] = test: Cell cycle arrest in human A2780 cells assessed as increase of phospho Ser10 histone H3 level after 24 hrs by Western blotting analysis; assay type: functional, cell-based
In short: (§2)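 A2780 cells were treated for 24 h at 0.05, 0.5 and 5 µM, with nocodazole as positive control. Lysates were immunoblotted for pSer10 histone H3, pThr199 nucleophosmin, cyclin B1, cyclin A, PARP cleavage and caspase 3 activation.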

A2780 [11] = test: Cell cycle arrest in human A2780 cells assessed as induction of phospho Thr199 nucleophosmin level after 24 hrs by Western blotting analysis; assay type: functional, cell-based; in short: as §2
A2780 [12] = test: Induction of apoptosis in human A2780 cells assessed as PARP cleavage at 5 uM after 24 hrs by Western blotting analysis; assay type: functional, cell-based; in short: as §2
A2780 [13] = test: Induction of apoptosis in human A2780 cells assessed as caspase3 activation at 5 uM after 24 hrs by Western blotting analysis; assay type: functional, cell-based; in short: as §2
A2780 [14] = test: Cell cycle arrest in human A2780 cells assessed as increase of phospho Ser10 histone H3 level at 0.05 to 5 uM after 1 hr by Western blotting analysis; assay type: functional, cell-based
In short: (§3)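 A2780 cells got 1 h exposure at 0.05, 0.5 and 5 µM, with nocodazole-treated cells as comparator. Western blot was used to probe the PLK1 substrate marker pSer46 TCTP and the mitotic marker pSer10 histone H3.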

A2780 [15] = test: Cell cycle arrest in human A2780 cells assessed as reduction of phospho Ser46 TCTP level at 0.05 to 5 uM after 1 hr by Western blotting analysis; assay type: functional, cell-based; in short: as §3
[16] = molecular target: Serine/threonine-protein kinase PLK1 (Homo sapiens, UniProt P53350); test: Inhibition of PLK1
Serine/threonine-protein kinase PLK1, sequence (P53350 whole entry): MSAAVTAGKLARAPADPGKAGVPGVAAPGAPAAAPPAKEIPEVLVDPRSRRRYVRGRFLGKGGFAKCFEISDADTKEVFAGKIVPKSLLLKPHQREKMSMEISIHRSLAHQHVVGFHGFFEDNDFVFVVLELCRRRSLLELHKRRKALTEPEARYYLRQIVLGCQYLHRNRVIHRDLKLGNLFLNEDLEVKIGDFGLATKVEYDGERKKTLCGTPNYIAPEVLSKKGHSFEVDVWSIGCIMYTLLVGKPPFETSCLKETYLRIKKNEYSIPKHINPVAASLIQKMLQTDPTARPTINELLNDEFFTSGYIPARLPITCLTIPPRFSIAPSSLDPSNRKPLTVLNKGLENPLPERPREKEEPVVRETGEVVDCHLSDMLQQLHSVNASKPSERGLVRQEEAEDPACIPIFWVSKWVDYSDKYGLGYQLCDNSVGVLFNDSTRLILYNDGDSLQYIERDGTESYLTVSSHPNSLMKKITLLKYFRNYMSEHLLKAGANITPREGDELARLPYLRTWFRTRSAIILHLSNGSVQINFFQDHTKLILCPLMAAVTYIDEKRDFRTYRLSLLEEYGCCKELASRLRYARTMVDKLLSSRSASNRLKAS

[17] = molecular target: Serine/threonine-protein kinase PLK2 (Homo sapiens, UniProt Q9NYY3); test: Inhibition of PLK2
Serine/threonine-protein kinase PLK2, sequence (Q9NYY3 whole entry): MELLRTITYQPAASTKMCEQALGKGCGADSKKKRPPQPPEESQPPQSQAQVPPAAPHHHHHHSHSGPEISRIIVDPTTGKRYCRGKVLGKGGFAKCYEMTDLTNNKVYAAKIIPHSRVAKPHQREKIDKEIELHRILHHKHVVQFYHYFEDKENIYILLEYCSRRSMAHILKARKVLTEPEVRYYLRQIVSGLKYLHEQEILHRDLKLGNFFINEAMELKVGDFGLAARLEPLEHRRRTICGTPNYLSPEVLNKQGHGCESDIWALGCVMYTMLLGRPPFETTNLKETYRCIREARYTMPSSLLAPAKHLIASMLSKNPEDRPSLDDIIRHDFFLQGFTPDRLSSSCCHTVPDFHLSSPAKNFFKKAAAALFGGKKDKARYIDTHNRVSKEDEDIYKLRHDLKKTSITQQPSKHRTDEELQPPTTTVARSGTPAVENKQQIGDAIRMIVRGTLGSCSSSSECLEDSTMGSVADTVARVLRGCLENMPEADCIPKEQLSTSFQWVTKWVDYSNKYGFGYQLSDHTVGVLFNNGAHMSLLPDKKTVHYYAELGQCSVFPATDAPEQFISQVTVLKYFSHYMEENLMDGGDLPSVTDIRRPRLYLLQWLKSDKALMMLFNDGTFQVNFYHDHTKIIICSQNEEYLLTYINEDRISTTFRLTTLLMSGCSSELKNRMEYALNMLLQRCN

[18] = molecular target: Serine/threonine-protein kinase PLK3 (Homo sapiens, UniProt Q9H4B4); test: Inhibition of PLK3
Serine/threonine-protein kinase PLK3, sequence (Q9H4B4 whole entry): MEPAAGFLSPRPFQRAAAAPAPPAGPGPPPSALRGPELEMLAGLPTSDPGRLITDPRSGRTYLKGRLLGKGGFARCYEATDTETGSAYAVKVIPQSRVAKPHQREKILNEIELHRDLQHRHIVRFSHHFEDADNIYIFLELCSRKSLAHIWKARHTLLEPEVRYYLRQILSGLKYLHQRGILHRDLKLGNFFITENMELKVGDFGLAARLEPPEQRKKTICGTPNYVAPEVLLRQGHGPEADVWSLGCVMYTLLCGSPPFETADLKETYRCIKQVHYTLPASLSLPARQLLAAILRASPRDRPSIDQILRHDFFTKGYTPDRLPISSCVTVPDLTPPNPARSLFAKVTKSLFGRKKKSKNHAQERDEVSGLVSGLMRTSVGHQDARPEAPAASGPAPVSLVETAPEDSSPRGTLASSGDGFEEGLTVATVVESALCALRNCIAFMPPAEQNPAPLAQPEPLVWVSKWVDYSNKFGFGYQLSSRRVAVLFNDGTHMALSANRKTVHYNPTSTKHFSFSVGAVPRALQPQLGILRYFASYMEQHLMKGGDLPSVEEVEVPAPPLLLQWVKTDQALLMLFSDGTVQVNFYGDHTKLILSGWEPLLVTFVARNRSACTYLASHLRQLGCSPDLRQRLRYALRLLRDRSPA

[19] = molecular target: Cyclin-dependent kinase 2/cyclin A (Homo sapiens, UniProt P24941); test: Inhibition of CDK2/cyclin A; assay type: protein-complex assay
Aurora kinase A = molecular target: T1, Aurora kinase A (Homo sapiens, UniProt O14965); test: Inhibition of Aurora-A
T1 sequence (O14965 whole entry): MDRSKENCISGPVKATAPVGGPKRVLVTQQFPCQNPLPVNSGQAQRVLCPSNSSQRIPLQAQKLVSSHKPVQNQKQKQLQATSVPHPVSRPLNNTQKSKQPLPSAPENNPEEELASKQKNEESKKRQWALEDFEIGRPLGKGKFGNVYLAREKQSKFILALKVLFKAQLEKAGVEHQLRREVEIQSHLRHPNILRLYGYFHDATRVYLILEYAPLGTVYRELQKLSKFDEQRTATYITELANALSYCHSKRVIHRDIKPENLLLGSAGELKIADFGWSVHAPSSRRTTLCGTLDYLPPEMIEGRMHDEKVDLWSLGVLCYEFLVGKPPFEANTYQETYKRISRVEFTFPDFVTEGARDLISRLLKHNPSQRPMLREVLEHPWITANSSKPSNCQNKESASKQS

A2780 [20] = test: Antiproliferative activity against human A2780 cells; assay type: functional, cell-based

AUC(0-inf) [1]: 5.41 µM·h
clearance [2]: 74.7 mL/min/kg
Vd [3]: 2.5 L/kg
half-life [4]: 0.65 h
Cmax [5]: 760 nM
AUC(0-inf) [6]: 1.92 µM·h
half-life [7]: 1.7 h
bioavailability [8]: 36%
Structure (SMILES): CN1CCN(c2ccc(OC(F)(F)F)c(Nc3nccc(-c4cc(C(N)=O)cn4C)n3)c2)CC1.O=C(O)C(F)(F)F

Structure (SMILES): CN1CCN(c2ccc(OC(F)(F)F)c(Nc3nccc(-c4cc(C(N)=O)cn4C)n3)c2)CC1
Activity (A2780 [9]): Active
Activity (A2780 [10]): Dose-dependent effect
Activity (A2780 [11]): Dose-dependent effect
Activity (A2780 [12]): Active
Activity (A2780 [13]): Active
Activity (A2780 [14]): Active
Activity (A2780 [15]): Active

IC50 [16]: 0.272 µM
IC50 [17]: > 10 µM
IC50 [18]: > 10 µM
IC50 [19]: > 10 µM
IC50 (Aurora kinase A): > 10 µM
IC50 (A2780 [20]): 6.69 µM
Structure (SMILES): CN1CCN(c2ccc(OC(F)(F)F)c(Nc3nccc(-c4cc(C(N)=O)cn4CCOC4CCCCO4)n3)c2)CC1 (configuration not stated)

IC50 [16]: 0.151 µM
IC50 [17]: > 10 µM
IC50 [18]: > 10 µM
IC50 [19]: > 10 µM
IC50 (Aurora kinase A): > 10 µM
IC50 (A2780 [20]): 2.53 µM
Structure (SMILES): CN1CCN(c2ccc(OC(F)(F)F)c(Nc3nccc(-c4cc(C(N)=O)cn4CCO)n3)c2)CC1
